Assay results pooled from the literature.
Protocols differ between the studies behind these lines.
Target: Tyrosine-protein kinase HCK (HCK, Homo sapiens, UniProt P08631)

`N#CC1(c2ccccn2)CCN(Cc2cc(C(=O)O)c(=O)n3ccccc23)CC1` has a remaining binding of 100% (cell-free assay, competition with immobilised ligand; 1 µM).
`Cc1nn(C)cc1-c1nc2c(N3CCN(Cc4ccc(Cl)cc4)CC3)c(Cl)cnc2[nH]1` has a remaining binding of 100% (binding, competition with immobilised ligand; 1 µM).
For `COc1cc(Nc2ncc(F)c(Nc3ccc4c(n3)NC(=O)C(C)(C)O4)n2)cc(OC)c1OC`, the inhibition was 98% (binding, competition with immobilised ligand; 10 µM).
For `O=c1[nH]c2ccccc2n1C1CCN(Cc2ccc(-c3[nH]c4cc5ncnc5cc4nc3-c3ccccc3)cc2)CC1`, the remaining signal was 99.6% (cell-free assay; 0.5 µM).
The remaining binding of `COc1ncccc1-c1cnn2ccc(N3CCN(C(=O)OC(C)C)CC3)nc12` is reported as 60% (binding, competition with immobilised ligand; 1 µM).
For `Cn1cncc1[C@@](O)(COc1ccc(C#N)cc1-c1ccc(OC(F)(F)F)cc1)c1ccc(C#N)cc1`, the remaining binding was 100% (cell-free assay, competition with immobilised ligand; 1 µM).
The inhibition of `Cn1cc(-c2cc(F)cc(N3CCn4c(cc5c4CCCC5)C3=O)c2CO)cc(Nc2ccc(N3CCN(C4COC4)CC3)cn2)c1=O` is reported as 9% (enzyme activity, inhibitor; 0.1 µM).
`Nc1ncc(-c2nc(N3CCOCC3)nc(N3CCOCC3)n2)c(C(F)F)n1` gave a remaining binding of 77% (binding, competition with immobilised ligand; 10 µM).
`CC(C)(C)c1cc(C=C(C#N)C#N)cc(Br)c1O` gave a remaining activity of 66.1% (enzyme activity, inhibitor; 0.5 µM).
For `Cn1cc(-c2cccc(N3CCc4c(sc5c4CC(C)(C)C5)C3=O)c2CO)cc(Nc2ccncn2)c1=O`, the inhibition was 6% (enzyme activity, inhibitor; 1 µM).
